# Reference: ChEMBL document CHEMBL1156310, “Stepwise synthesis of oligonucleotide-peptide conjugates containing guanidinium and lipophilic groups in their 3'-termini” (Bioorg Med Chem Lett, 2010)
# Assays:
# SH-SY5Y [1] = assay: Antisense activity in human SH-SY5Y cells assessed as inhibition of luciferase gene expression at 60 nM after 22 hrs by luminometry in the presence of lipofectamine 2000; type: functional
# Summary of the method: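 SH-SY5Y cells cotransfected via Lipofectamine 2000 with Renilla (target) and firefly (internal control) luciferase plasmids plus phosphorothioate ASO derivatives at 60 nM, targeting Renilla mRNA site 21-38; scrambled sequences as controls. Read-out: Renilla luciferase inhibition normalized to firefly.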
# SH-SY5Y [2] = assay: Cellular uptake in human SH-SY5Y cells at 300 nM after 22 hrs by dual leucifearse reporter assay; type: ADME, cell-based; conditions: 0.3 µM
# Summary of the method: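 Dual-luciferase plasmids (Renilla target, firefly internal control) transfected into SH-SY5Y; after 3 h, medium replaced with fresh medium containing ASO-peptide conjugates (150, 200, 300 nM) without Lipofectamine 2000. Luciferase activities measured 22 h after transfection; knockdown expressed as inhibition of Renilla expression. Phosphorothioate ASO targets Renilla mRNA 21-38 site.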
Structure (SMILES),inhibition at 0.06 µM (SH-SY5Y [1]) [%],Drug uptake (SH-SY5Y [2]) [%]
Cc1cn([C@H]2C[C@H](OP(O)(=S)OC[C@H]3O[C@@H](n4cc(C)c(=O)[nH]c4=O)C[C@@H]3OP(O)(=S)OC[C@H]3O[C@@H](n4cnc5c(=O)[nH]c(N)nc54)[C@H](O)[C@@H]3OP(O)(=S)OC[C@H]3O[C@@H](n4cc(C)c(=O)[nH]c4=O)C[C@@H]3OP(O)(=S)OC[C@H]3O[C@@H](n4cc(C)c(=O)[nH]c4=O)C[C@@H]3OP(O)(=S)OC[C@H]3O[C@@H](n4cc(C)c(=O)[nH]c4=O)C[C@@H]3OP(O)(=S)OC[C@H]3O[C@@H](n4ccc(N)nc4=O)[C@H](O)[C@@H]3OP(O)(=S)OC[C@H]3O[C@@H](n4ccc(N)nc4=O)[C@H](O)[C@@H]3OP(O)(=S)OC[C@H]3O[C@@H](n4cc(C)c(=O)[nH]c4=O)C[C@@H]3OP(O)(=S)OC[C@H]3O[C@@H](n4cc(C)c(=O)[nH]c4=O)C[C@@H]3OP(O)(=S)OC[C@H]3O[C@@H](n4cc(C)c(=O)[nH]c4=O)C[C@@H]3OP(O)(=S)OC[C@H]3O[C@@H](n4cnc5c(=O)[nH]c(N)nc54)[C@H](O)[C@@H]3OP(O)(=S)OC[C@H]3O[C@@H](n4ccc(N)nc4=O)[C@H](O)[C@@H]3O)[C@@H](COP(O)(=S)O[C@H]3[C@@H](O)[C@H](n4ccc(N)nc4=O)O[C@@H]3COP(O)(=S)O[C@H]3C[C@H](n4cc(C)c(=O)[nH]c4=O)O[C@@H]3COP(O)(=S)O[C@H]3[C@@H](O)[C@H](n4cnc5c(=O)[nH]c(N)nc54)O[C@@H]3COP(O)(=S)O[C@H]3[C@@H](O)[C@H](n4cnc5c(=O)[nH]c(N)nc54)O[C@@H]3COP(O)(=S)O[C@H]3[C@@H](O)[C@H](n4cnc5c(N)ncnc54)O[C@@H]3COP(O)(=S)OCCCC(=O)N[C@H](CCCCN)C(=O)N[C@@H](CCCCN)C(=O)N[C@H](CCCCN)C(=O)N[C@@H](CCCCN)C(=O)N[C@H](CCCCN)C(=O)N[C@@H](CCCCN)C(=O)N[C@H](CCCCN)C(=O)N[C@@H](CCCCN)C(=O)NCCCCCCO)O2)c(=O)[nH]c1=O (some centres not stated),65,11
Cc1cn([C@H]2C[C@H](OP(O)(=S)OC[C@H]3O[C@@H](n4cc(C)c(=O)[nH]c4=O)C[C@@H]3OP(O)(=S)OC[C@H]3O[C@@H](n4cnc5c(=O)[nH]c(N)nc54)[C@H](O)[C@@H]3OP(O)(=S)OC[C@H]3O[C@@H](n4cc(C)c(=O)[nH]c4=O)C[C@@H]3OP(O)(=S)OC[C@H]3O[C@@H](n4cc(C)c(=O)[nH]c4=O)C[C@@H]3OP(O)(=S)OC[C@H]3O[C@@H](n4cc(C)c(=O)[nH]c4=O)C[C@@H]3OP(O)(=S)OC[C@H]3O[C@@H](n4ccc(N)nc4=O)[C@H](O)[C@@H]3OP(O)(=S)OC[C@H]3O[C@@H](n4ccc(N)nc4=O)[C@H](O)[C@@H]3OP(O)(=S)OC[C@H]3O[C@@H](n4cc(C)c(=O)[nH]c4=O)C[C@@H]3OP(O)(=S)OC[C@H]3O[C@@H](n4cc(C)c(=O)[nH]c4=O)C[C@@H]3OP(O)(=S)OC[C@H]3O[C@@H](n4cc(C)c(=O)[nH]c4=O)C[C@@H]3OP(O)(=S)OC[C@H]3O[C@@H](n4cnc5c(=O)[nH]c(N)nc54)[C@H](O)[C@@H]3OP(O)(=S)OC[C@H]3O[C@@H](n4ccc(N)nc4=O)[C@H](O)[C@@H]3O)[C@@H](COP(O)(=S)O[C@H]3[C@@H](O)[C@H](n4ccc(N)nc4=O)O[C@@H]3COP(O)(=S)O[C@H]3C[C@H](n4cc(C)c(=O)[nH]c4=O)O[C@@H]3COP(O)(=S)O[C@H]3[C@@H](O)[C@H](n4cnc5c(=O)[nH]c(N)nc54)O[C@@H]3COP(O)(=S)O[C@H]3[C@@H](O)[C@H](n4cnc5c(=O)[nH]c(N)nc54)O[C@@H]3COP(O)(=S)O[C@H]3[C@@H](O)[C@H](n4cnc5c(N)ncnc54)O[C@@H]3COP(O)(=S)OCCCC(=O)N[C@H](CCCCN)C(=O)N[C@@H](CCCCN)C(=O)N[C@H](CCCCN)C(=O)N[C@@H](CCCCN)C(=O)NCCCCCCO)O2)c(=O)[nH]c1=O (some centres not stated),57,15
Cc1cn([C@H]2C[C@H](OP(O)(=S)OC[C@H]3O[C@@H](n4cc(C)c(=O)[nH]c4=O)C[C@@H]3OP(O)(=S)OC[C@H]3O[C@@H](n4cnc5c(=O)[nH]c(N)nc54)[C@H](O)[C@@H]3OP(O)(=S)OC[C@H]3O[C@@H](n4cc(C)c(=O)[nH]c4=O)C[C@@H]3OP(O)(=S)OC[C@H]3O[C@@H](n4cc(C)c(=O)[nH]c4=O)C[C@@H]3OP(O)(=S)OC[C@H]3O[C@@H](n4cc(C)c(=O)[nH]c4=O)C[C@@H]3OP(O)(=S)OC[C@H]3O[C@@H](n4ccc(N)nc4=O)[C@H](O)[C@@H]3OP(O)(=S)OC[C@H]3O[C@@H](n4ccc(N)nc4=O)[C@H](O)[C@@H]3OP(O)(=S)OC[C@H]3O[C@@H](n4cc(C)c(=O)[nH]c4=O)C[C@@H]3OP(O)(=S)OC[C@H]3O[C@@H](n4cc(C)c(=O)[nH]c4=O)C[C@@H]3OP(O)(=S)OC[C@H]3O[C@@H](n4cc(C)c(=O)[nH]c4=O)C[C@@H]3OP(O)(=S)OC[C@H]3O[C@@H](n4cnc5c(=O)[nH]c(N)nc54)[C@H](O)[C@@H]3OP(O)(=S)OC[C@H]3O[C@@H](n4ccc(N)nc4=O)[C@H](O)[C@@H]3O)[C@@H](COP(O)(=S)O[C@H]3[C@@H](O)[C@H](n4ccc(N)nc4=O)O[C@@H]3COP(O)(=S)O[C@H]3C[C@H](n4cc(C)c(=O)[nH]c4=O)O[C@@H]3COP(O)(=S)O[C@H]3[C@@H](O)[C@H](n4cnc5c(=O)[nH]c(N)nc54)O[C@@H]3COP(O)(=S)O[C@H]3[C@@H](O)[C@H](n4cnc5c(=O)[nH]c(N)nc54)O[C@@H]3COP(O)(=S)O[C@H]3[C@@H](O)[C@H](n4cnc5c(N)ncnc54)O[C@@H]3COP(O)(=S)OCCCC(=O)NCCCCCCO)O2)c(=O)[nH]c1=O (some centres not stated),69,–
CCCCCCCCNC(=O)NCCCC[C@@H](NC(=O)CCCOP(O)(=S)OC[C@H]1O[C@@H](n2cnc3c(N)ncnc32)[C@H](O)[C@@H]1OP(O)(=S)OC[C@H]1O[C@@H](n2cnc3c(=O)[nH]c(N)nc32)[C@H](O)[C@@H]1OP(O)(=S)OC[C@H]1O[C@@H](n2cnc3c(=O)[nH]c(N)nc32)[C@H](O)[C@@H]1OP(O)(=S)OC[C@H]1O[C@@H](n2cc(C)c(=O)[nH]c2=O)C[C@@H]1OP(O)(=S)OC[C@H]1O[C@@H](n2ccc(N)nc2=O)[C@H](O)[C@@H]1OP(O)(=S)OC[C@H]1O[C@@H](n2cc(C)c(=O)[nH]c2=O)C[C@@H]1OP(O)(=S)OC[C@H]1O[C@@H](n2cc(C)c(=O)[nH]c2=O)C[C@@H]1OP(O)(=S)OC[C@H]1O[C@@H](n2cnc3c(=O)[nH]c(N)nc32)[C@H](O)[C@@H]1OP(O)(=S)OC[C@H]1O[C@@H](n2cc(C)c(=O)[nH]c2=O)C[C@@H]1OP(O)(=S)OC[C@H]1O[C@@H](n2cc(C)c(=O)[nH]c2=O)C[C@@H]1OP(O)(=S)OC[C@H]1O[C@@H](n2cc(C)c(=O)[nH]c2=O)C[C@@H]1OP(O)(=S)OC[C@H]1O[C@@H](n2ccc(N)nc2=O)[C@H](O)[C@@H]1OP(O)(=S)OC[C@H]1O[C@@H](n2ccc(N)nc2=O)[C@H](O)[C@@H]1OP(O)(=S)OC[C@H]1O[C@@H](n2cc(C)c(=O)[nH]c2=O)C[C@@H]1OP(O)(=S)OC[C@H]1O[C@@H](n2cc(C)c(=O)[nH]c2=O)C[C@@H]1OP(O)(=S)OC[C@H]1O[C@@H](n2cc(C)c(=O)[nH]c2=O)C[C@@H]1OP(O)(=S)OC[C@H]1O[C@@H](n2cnc3c(=O)[nH]c(N)nc32)[C@H](O)[C@@H]1OP(O)(=S)OC[C@H]1O[C@@H](n2ccc(N)nc2=O)[C@H](O)[C@@H]1O)C(=O)NCCCCCCO (some centres not stated),55,–
CCCCCCCCc1ccc(NC(=O)NCCCC[C@@H](NC(=O)CCCOP(O)(=S)OC[C@H]2O[C@@H](n3cnc4c(N)ncnc43)[C@H](O)[C@@H]2OP(O)(=S)OC[C@H]2O[C@@H](n3cnc4c(=O)[nH]c(N)nc43)[C@H](O)[C@@H]2OP(O)(=S)OC[C@H]2O[C@@H](n3cnc4c(=O)[nH]c(N)nc43)[C@H](O)[C@@H]2OP(O)(=S)OC[C@H]2O[C@@H](n3cc(C)c(=O)[nH]c3=O)C[C@@H]2OP(O)(=S)OC[C@H]2O[C@@H](n3ccc(N)nc3=O)[C@H](O)[C@@H]2OP(O)(=S)OC[C@H]2O[C@@H](n3cc(C)c(=O)[nH]c3=O)C[C@@H]2OP(O)(=S)OC[C@H]2O[C@@H](n3cc(C)c(=O)[nH]c3=O)C[C@@H]2OP(O)(=S)OC[C@H]2O[C@@H](n3cnc4c(=O)[nH]c(N)nc43)[C@H](O)[C@@H]2OP(O)(=S)OC[C@H]2O[C@@H](n3cc(C)c(=O)[nH]c3=O)C[C@@H]2OP(O)(=S)OC[C@H]2O[C@@H](n3cc(C)c(=O)[nH]c3=O)C[C@@H]2OP(O)(=S)OC[C@H]2O[C@@H](n3cc(C)c(=O)[nH]c3=O)C[C@@H]2OP(O)(=S)OC[C@H]2O[C@@H](n3ccc(N)nc3=O)[C@H](O)[C@@H]2OP(O)(=S)OC[C@H]2O[C@@H](n3ccc(N)nc3=O)[C@H](O)[C@@H]2OP(O)(=S)OC[C@H]2O[C@@H](n3cc(C)c(=O)[nH]c3=O)C[C@@H]2OP(O)(=S)OC[C@H]2O[C@@H](n3cc(C)c(=O)[nH]c3=O)C[C@@H]2OP(O)(=S)OC[C@H]2O[C@@H](n3cc(C)c(=O)[nH]c3=O)C[C@@H]2OP(O)(=S)OC[C@H]2O[C@@H](n3cnc4c(=O)[nH]c(N)nc43)[C@H](O)[C@@H]2OP(O)(=S)OC[C@H]2O[C@@H](n3ccc(N)nc3=O)[C@H](O)[C@@H]2O)C(=O)NCCCCCCO)cc1 (some centres not stated),8,–
